# Source: PMC11624666 (Drug Design, Development and Therapy, 2024)
# Like-named read-outs stand apart in the source and are kept apart here.
# Assays:
# [1] = Chinese patients, cited from earlier work
# [2] = Japanese patients, 300 mg single dosing; cited from earlier work
# [3] = Safety monitoring over Part A, Part B and Part C; assay type: in vivo; settings: healthy Chinese male subjects, single dose 100 mg or 150 mg
# Method in brief: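 Single oral dose in a randomized two-sequence (TR/RT) crossover, two periods, 7-day washout. Part A: 100 mg fasting (n = 14). Part B: 150 mg fasting (n = 44). Part C: 150 mg after a high-fat breakfast (n = 44). TEAEs, both subject-reported and investigator-observed including lab values, were collected throughout and graded by CTCAE 5.0. Monitoring covered physical exams, vital signs, laboratory tests, 12-lead ECG and CT scans.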
# [4] = ref summary of product characteristics of olaparib; cited from earlier work
# [5] = FDA Adverse Event Reporting System, cited from earlier work
# Effect of food: fed = assay type: in vivo, healthy Chinese male subjects; settings: 150 mg; P < 0.05
# [6] = previous studies; cited from earlier work
# [7] = assay type: in vivo, healthy Chinese male subjects; settings: male, human, plasma, po, 150 mg
# Method in brief: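 Two-sequence (TR/RT), two-period randomised crossover in 44 healthy males (18–50 y, BMI 19–26 kg/m2, ≥50 kg) with a 7-day washout. Each period: single oral 150 mg tablet (test or reference) under fasting, with fasting kept ≥4 h post-dose. Plasma spun at 1700 g, 10 min, 2–8°C, stored at −80°C. Assay: protein precipitation, HPLC-MS/MS, positive ion mode, calibration 10.0–5000 ng/mL.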
# [8] = patients; cited from earlier work
# [9] = six clinical pharmacology studies; cited from earlier work
Compound,arithmetic mean t1/2 ([1]; 100 mg single dosing),median Tmax ([1]; 100 mg single dosing),arithmetic mean t1/2 ([1]; 300 mg single dosing),arithmetic mean t1/2 [2],median Tmax [2],tolerability [3],"Tmax delayed by high-fat, high-calorie meal [4]","mean AUC increased by high-fat, high-calorie meal [4]",adverse events received related to olaparib ([5]; 2008 through first quarter of 2023),adverse events connected to genotoxicity [5],"difference in Tmax, fed vs fasting state (Effect of food: fed)",inter-individual variation in the AUC [6],Tmax [7],half-life [7],"first nausea, time after treatment initiation [8]","first vomiting, time after treatment initiation [8]",median time to first occurrence of anemia [8],tolerability in healthy individuals [9]
O=C(c1cc(Cc2n[nH]c(=O)c3ccccc23)ccc1F)N1CCN(C(=O)C2CC2)CC1 [olaparib],7.17 h,1.95 h,6.52 h,9.43 h,1.98 h,well tolerated,2.5 h,approximately 8%,"10,957",no adverse events,significantly prolonged,55–57%,1.5 h,5.94 h,≤ 1 month,≤ 2 months,approximately 4 weeks,
O=C(c1cc(Cc2n[nH]c(=O)c3ccccc23)ccc1F)N1CCn2nc(C(F)(F)F)nc2C1 [fluzoparib],,,,,,,,,,,,,,,,,,well tolerated
